In the library only some 3.8% were active in any assay of this set; here they are far more common.
hERG rescue – hERG rescue from dofetilide block, primary screen, cell-based, CHO-hERG, FluxOR thallium flux, dofetilide IC70 | dofetilide IC70 present | AID 1511, 2009 | 310,000 tested, 0.51% active | activation (rescue from dofetilide block), less the hit threshold, % at 10 µM;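 active = activation above the mean of controls blocked by dofetilide plus 5 SD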;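 also: thallium influx through hERG after potassium depolarization seen as dye fluorescence rise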
Kir21 block – inhibitors of mouse Kir2.1 inward-rectifier potassium channel. Inward rectifier potassium channel 2 (Mus musculus), P35561. HEK293-Kir2.1, FluxOR thallium flux fluorescence; hits give low values. B-score at 10 µM. 310,000 tested, 0.85% active. AID 1672, 2009;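 active = fluorescence ratio B-score at or below minus 3 SD of library scores, with starting-brightness B-score within 2 SD, cut at about -4.2 in these data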;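 also: channel flux triggered by added potassium and thallium sulfate stimulus; B-score of peak minus minimum fluorescence over baseline after thallium stimulus; more negative B-score means stronger Kir2.1 block with less thallium influx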
Target sequence (P35561 whole entry, looked up): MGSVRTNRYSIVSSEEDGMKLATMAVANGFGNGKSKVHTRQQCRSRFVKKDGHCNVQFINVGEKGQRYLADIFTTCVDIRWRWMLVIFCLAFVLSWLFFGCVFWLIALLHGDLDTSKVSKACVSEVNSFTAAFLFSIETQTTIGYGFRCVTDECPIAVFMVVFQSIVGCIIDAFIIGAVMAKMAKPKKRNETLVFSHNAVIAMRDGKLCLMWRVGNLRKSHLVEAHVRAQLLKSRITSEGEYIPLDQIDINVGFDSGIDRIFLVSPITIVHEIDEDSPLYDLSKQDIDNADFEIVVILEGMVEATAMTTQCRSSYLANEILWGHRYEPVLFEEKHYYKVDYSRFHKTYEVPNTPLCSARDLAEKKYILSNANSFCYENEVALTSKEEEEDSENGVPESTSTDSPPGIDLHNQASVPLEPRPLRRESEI
KCNK3 block – human KCNK3 channel inhibitors, primary screen, CHO cells, FluxOR thallium flux, B-score | Potassium channel subfamily K member 3 (Homo sapiens), O14649 | AID 602410, 2012 | FluxOR fluorescence; hits give low values | B-score at 10 µM | 340,000 tested, 0.84% active;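 active = B-score under library mean minus 4 SD, starting fluorescence ratio at most library mean plus 5 SD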;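 also: more negative B-score means stronger inhibition of thallium flux through KCNK3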
KCNQ1 inh – inhibitors of human KCNQ1 channel, primary screen, cell-based, thallium flux, high-throughput; 310,000 tested, 1.3% active; AID 2642, 2010; CHO-K1 KCNQ1, FluxOR thallium flux fluorescence; hits give high values; B-score at 10 µM;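 active = compounds whose thallium flux B-score, printed positive for inhibition, exceeds three library SD while starting fluorescence stays within three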;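 also: channel opened by potassium depolarization with thallium stimulus after 20 min compound exposure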
KCNQ1 pot – potentiators or activators of KCNQ1 channel, primary screen, cell-based, thallium flux, high-throughput; B-score at 10 µM; 310,000 tested, 0.35% active; Potassium voltage-gated channel subfamily KQT member 1 (Homo sapiens), P51787; CHO-K1 KCNQ1, thallium flux FluxOR fluorescence; hits give high values; AID 2648, 2010;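 active = fluorescence ratio B-score, a plate-corrected score, at least three library SD, with initial intensity B-score within 5 SD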
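Assay system: CHO-K1 cells stably expressing KCNQ1; Medium: assay buffer with matched DMSO; Also added: K+/Tl+ depolarizing stimulus; Dosing: single dose; Timing: dye 90 min, compound 20 min, room temperature; Measured by: kinetic FluxOR thallium fluorescence, 10-s 1-Hz baseline, 110-s post-stimulus read; Read-out: peak-minus-minimum fluorescence over initial fluorescence, negative-control normalized, B-scored.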
KCNK9 inh – KCNK9 potassium channel inhibitors, primary screen, HEK293 cells, thallium flux; FluxOR thallium flux fluorescence; hits give low values; Potassium channel subfamily K member 9 (Homo sapiens), Q9NPC2; B-score at 10 µM; 310,000 tested, 1.2% active;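 active = ratio B-score over 3 SD below the library mean, with starting fluorescence within 5 SD of its mean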;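 also: negative B-score means less thallium flux so channel inhibition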
Starred values were filed as active, the others as inactive; i = inactive; / = not tested or not shown.

SMILES	hERG rescue	Kir21 block	KCNK3 block	KCNQ1 inh	KCNQ1 pot	KCNK9 inh
C=CCc1ccc(OCCCNCc2ccccc2)c(OC)c1	-1.3	-8.02*	i	i	i	i
COc1ccc(NC(=O)COC(=O)C2CCN(S(=O)(=O)c3ccccc3)CC2)cc1Cl	-6.8	-0.01	i	i	i	i
C=C[C@@]1(C)CC(=O)[C@]2(O)[C@@]3(C)[C@@H](O)CCC(C)(C)[C@@H]3[C@H](OC(C)=O)[C@H](O)[C@@]2(C)O1	-12.8	-0.96	i	i	13*	i
CCOC(=O)c1cc([N+](=O)[O-])sc1NC(=O)c1ccc(S(=O)(=O)N2CC3(C)CC2CC(C)(C)C3)cc1 (stereo not given)	-12.0	1.34	i	8*	i	i
Fc1ccc(C(c2ccc(F)cc2)N2CCN(C/C=C/c3ccccc3)CC2)cc1	-15.8	-1.55	i	8*	i	i
CC(C)Cn1c(=O)oc2ccccc21	-3.4	0.29	i	i	i	i
COc1cc(/C=C2/C(=O)NN(c3cccc(C)c3)C2=O)ccc1OC(=O)c1ccco1	-5.2	-6.07*	i	i	i	i
CCOc1ccc(NC(=O)c2cc(S(=O)(=O)N3CCCCC3)c[nH]2)cc1	-15.0	-1.22	i	i	i	i
CCCC(=O)Nc1cc(C)c(NC(=O)c2ccccn2)cn1	-9.6	-0.08	i	i	i	i
Cc1c(C(=O)NC2CCN(Cc3ccccc3)C2)oc2c(Cl)cccc12 (stereo not given)	-14.3	-9.86*	i	i	i	i
COCc1ccc(C(=O)N2CCCC(Nc3ccc(F)c(F)c3)C2)s1 (stereo not given)	-10.8	-2.02	i	i	i	i
CNc1c([N+](=O)[O-])cnn1-c1ccc(Cl)cc1	-6.3	1.22	i	i	i	-7.9*
Cc1ccc(OC(C)C(=O)N2CCc3ccccc32)cc1 (stereo not given)	-4.1	0.56	i	i	i	i
COc1ccc(CN(C(=O)c2ccco2)c2ccccc2)cc1	-5.7	-4.22*	i	i	i	i
CCOc1ccc(CNC(=S)Nc2ccccc2)cc1Cl	-2.8	-0.02	i	i	i	i
COC(=O)C1=NN(C(=O)c2ccc(Cl)cc2)C(O)(c2ccccc2)C1 (stereo not given)	38.5*	-0.5	i	i	39*	i
C/C(CC(=O)NCc1ccco1)=N\NC(=O)c1ccc([N+](=O)[O-])cc1Cl	-6.1	0.04	i	i	i	i
O=C(Nc1ccc(F)cc1)NC1CCN(Cc2ccccc2)CC1	-11.4	-5.15*	i	i	i	i
Cc1nnc(SCC(=O)NNC(=O)COc2ccc(Br)cc2)n1C	/	/	i	/	/	/
Cc1cccc(C(=O)NNC(=O)CCCCC(=O)NNC(=O)c2cccc(C)c2)c1	-8.3	0.25	i	i	i	i
O=C1CC(C(=O)Nc2cccc3ccccc23)C2(CCCC2)O1 (stereo not given)	7.8*	-2.15	i	i	i	i
CCCCC(C(=O)OCC)C(N)Cc1ccc(F)cc1 (stereo not given)	-4.9	-4.68*	i	i	i	i
O=C(O)c1ccc(Cl)c(NCc2cccs2)c1	-6.5	-0.94	i	i	i	i
Cn1nc(C(F)(F)F)c2cc(NC(=O)OCc3ccc(C(C)(C)C)cc3)sc21	-12.4	0.55	i	7*	i	i
O=C(COc1ccccc1[N+](=O)[O-])Nc1ccccc1N1CCCC1	-10.2	-0.8	i	i	i	i
SMILES	hERG rescue	Kir21 block	KCNK3 block	KCNQ1 inh	KCNQ1 pot	KCNK9 inh
COc1ccc(CCC(C)NCc2ccc(F)cc2)cc1 (stereo not given)	-5.9	-6.1*	i	i	i	i
NCC/C=C1/c2ccccc2CSc2ccccc21	-6.0	-4.35*	i	i	i	i
CCCc1ccc(C2C3=C(CC(C)(C)CC3=O)NC3=C2C(=O)c2ccccc23)cc1 (stereo not given)	-9.3	-2.12	i	9*	i	i
Cc1ccc(C(=O)CSc2nc3ccccc3c(=O)n2-c2ccccc2)s1	-3.5	-0.44	i	i	i	i
CCCc1cc(=O)n2nc(N3CCC(C(=O)N4CCN(c5ccc(OC)cc5)CC4)CC3)sc2n1	-11.7	0.7	i	i	i	i
O=C(CSc1nc2cc(Cl)ccc2s1)NC1CCCc2ccccc21 (stereo not given)	-3.4	-1.08	i	i	i	-7.82*
Cc1ccc(OCc2nnc(-c3ccc(Cl)cc3)o2)cc1	-7.1	2.13	i	i	i	i
Cn1c(=O)c(Nc2ccc(Cl)cc2)c2c3c(cccc31)C(=O)c1ccccc1-2	-8.0	-7.08	/	9*	i	i
OCc1ncc(-c2ccccc2)s1	-4.2	0.56	i	i	i	i
CCOc1ccc2nc(/N=C/c3c(C)[nH]n(-c4ccccc4)c3=O)sc2c1	57.5*	-0.04	i	i	55*	i
CCN(CCNC(=O)Nc1ccc(Cl)cc1)c1ccccc1	-6.7	-1.48	i	i	i	i
CC(C)N1C(=O)/C(=C/c2nc3ccccc3c(=O)n2-c2ccccc2)c2ccccc21	-19.5	-0.51	i	6*	i	i
C/C(=C\C(=O)c1ccccc1)NNC(=O)c1ccc(Cl)cc1	6.5*	0.15	i	i	i	i
COc1ccc(CCNCC(C)c2ccccc2)cc1 (stereo not given)	-6.5	-0.94	i	i	i	i
CC1CCN(CCOCCOc2ccccc2-c2ccccc2)CC1	-11.2	-5.49*	i	i	i	i
Cc1ccc(C(=O)NCCSCc2ccc(Cl)cc2Cl)cc1[N+](=O)[O-]	-7.5	0.46	i	8*	i	i
CCCC(c1nnnn1C(C)(C)CC)N(Cc1ccco1)Cc1cc2ccc(OC)cc2[nH]c1=O (stereo not given)	-10.2	-0.19	i	i	i	-6.77*
S=C(c1cn(Cc2ccccc2)c2ccccc12)N1CCOCC1	-2.4	-2.61	i	i	i	i
CCOC(=O)C1(CCc2ccccc2)CCN(Cc2ccc(OC)cc2)CC1	-24.4	-5.22*	i	i	i	i
CC(=O)NN1C(=O)/C(=C/c2ccc(Br)o2)SC1=S	-9.7	-0.88	i	i	i	i

Screens from PubChem.
